Measurements taken from ChEMBL document CHEMBL3797186, “Single Residue Substitutions That Confer Voltage-Gated Sodium Ion Channel Subtype Selectivity in the NaV1.7 Inhibitory Peptide GpTx-1” (J Med Chem, 2016).
pIC50: −log10 of the molar value. Positions of bridges follow the written chain, without caps; N, C: chain ends. Non-standard residues stand in square brackets, D forms with d. Residues, ends and D or L forms follow the SMILES beside them. 1Nal = N[C@@H](Cc1cccc2ccccc12)C(=O)O

Assays:
Format in all cases: cell-based
[1] = target: T1, Sodium channel protein type 9 subunit alpha (Homo sapiens, UniProt Q15858); assay: Inhibition of human Nav1.7 expressed in HEK293 cells by whole cell patch clamp electrophysiology method
T1 sequence (Q15858 whole entry): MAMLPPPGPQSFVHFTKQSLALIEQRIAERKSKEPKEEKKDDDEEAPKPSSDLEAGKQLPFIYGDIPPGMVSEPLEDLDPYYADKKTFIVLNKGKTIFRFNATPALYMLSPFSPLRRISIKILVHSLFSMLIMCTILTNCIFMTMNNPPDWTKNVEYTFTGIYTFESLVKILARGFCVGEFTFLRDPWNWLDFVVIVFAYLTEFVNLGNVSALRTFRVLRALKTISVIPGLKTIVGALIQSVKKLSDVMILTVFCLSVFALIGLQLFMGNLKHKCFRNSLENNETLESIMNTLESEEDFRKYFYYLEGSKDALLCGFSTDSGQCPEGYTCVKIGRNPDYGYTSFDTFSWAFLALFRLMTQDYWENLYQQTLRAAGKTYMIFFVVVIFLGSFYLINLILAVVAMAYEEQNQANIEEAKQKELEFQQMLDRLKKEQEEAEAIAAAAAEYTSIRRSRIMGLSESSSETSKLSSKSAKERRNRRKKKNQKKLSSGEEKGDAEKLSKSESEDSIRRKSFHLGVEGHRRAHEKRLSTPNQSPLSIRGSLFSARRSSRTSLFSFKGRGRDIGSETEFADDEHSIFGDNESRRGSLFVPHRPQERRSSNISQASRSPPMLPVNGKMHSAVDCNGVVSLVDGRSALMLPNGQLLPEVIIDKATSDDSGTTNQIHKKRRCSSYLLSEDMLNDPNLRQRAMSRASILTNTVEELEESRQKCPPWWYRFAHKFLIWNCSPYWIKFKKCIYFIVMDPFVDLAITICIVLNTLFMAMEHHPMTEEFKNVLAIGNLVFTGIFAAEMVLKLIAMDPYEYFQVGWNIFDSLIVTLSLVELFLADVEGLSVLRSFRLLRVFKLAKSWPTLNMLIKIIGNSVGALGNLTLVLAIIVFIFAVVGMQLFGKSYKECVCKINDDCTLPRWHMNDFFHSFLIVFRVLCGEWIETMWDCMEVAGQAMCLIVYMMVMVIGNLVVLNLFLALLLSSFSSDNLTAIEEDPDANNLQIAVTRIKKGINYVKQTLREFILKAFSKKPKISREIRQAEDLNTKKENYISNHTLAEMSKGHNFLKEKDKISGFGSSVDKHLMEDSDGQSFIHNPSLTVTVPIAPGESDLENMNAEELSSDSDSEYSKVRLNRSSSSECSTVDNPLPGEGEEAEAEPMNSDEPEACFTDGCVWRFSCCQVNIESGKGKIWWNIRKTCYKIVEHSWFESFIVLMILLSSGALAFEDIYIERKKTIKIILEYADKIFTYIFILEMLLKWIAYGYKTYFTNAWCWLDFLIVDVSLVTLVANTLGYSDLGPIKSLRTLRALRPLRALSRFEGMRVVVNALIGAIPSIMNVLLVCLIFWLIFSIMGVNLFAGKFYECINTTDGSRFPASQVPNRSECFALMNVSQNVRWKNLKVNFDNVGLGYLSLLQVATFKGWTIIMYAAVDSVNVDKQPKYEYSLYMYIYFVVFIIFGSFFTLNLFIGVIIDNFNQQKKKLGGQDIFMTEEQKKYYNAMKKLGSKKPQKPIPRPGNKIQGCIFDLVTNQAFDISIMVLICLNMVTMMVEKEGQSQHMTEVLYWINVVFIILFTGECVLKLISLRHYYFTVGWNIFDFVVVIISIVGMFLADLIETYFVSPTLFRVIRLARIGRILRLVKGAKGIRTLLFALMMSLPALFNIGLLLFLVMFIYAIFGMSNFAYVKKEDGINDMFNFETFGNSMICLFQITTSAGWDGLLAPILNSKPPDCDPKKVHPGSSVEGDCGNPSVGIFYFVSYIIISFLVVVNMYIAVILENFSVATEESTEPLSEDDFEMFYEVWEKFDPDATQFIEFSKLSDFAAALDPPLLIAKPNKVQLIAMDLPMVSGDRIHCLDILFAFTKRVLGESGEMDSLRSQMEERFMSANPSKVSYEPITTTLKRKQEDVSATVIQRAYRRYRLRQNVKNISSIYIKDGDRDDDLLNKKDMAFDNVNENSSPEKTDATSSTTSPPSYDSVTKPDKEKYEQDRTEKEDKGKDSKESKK

[2] = target: T2, Sodium channel protein type 5 subunit alpha (Homo sapiens, UniProt Q14524); assay: Inhibition of human Nav1.5 expressed in HEK293 cells by whole cell patch clamp electrophysiology method
T2 sequence (Q14524 whole entry): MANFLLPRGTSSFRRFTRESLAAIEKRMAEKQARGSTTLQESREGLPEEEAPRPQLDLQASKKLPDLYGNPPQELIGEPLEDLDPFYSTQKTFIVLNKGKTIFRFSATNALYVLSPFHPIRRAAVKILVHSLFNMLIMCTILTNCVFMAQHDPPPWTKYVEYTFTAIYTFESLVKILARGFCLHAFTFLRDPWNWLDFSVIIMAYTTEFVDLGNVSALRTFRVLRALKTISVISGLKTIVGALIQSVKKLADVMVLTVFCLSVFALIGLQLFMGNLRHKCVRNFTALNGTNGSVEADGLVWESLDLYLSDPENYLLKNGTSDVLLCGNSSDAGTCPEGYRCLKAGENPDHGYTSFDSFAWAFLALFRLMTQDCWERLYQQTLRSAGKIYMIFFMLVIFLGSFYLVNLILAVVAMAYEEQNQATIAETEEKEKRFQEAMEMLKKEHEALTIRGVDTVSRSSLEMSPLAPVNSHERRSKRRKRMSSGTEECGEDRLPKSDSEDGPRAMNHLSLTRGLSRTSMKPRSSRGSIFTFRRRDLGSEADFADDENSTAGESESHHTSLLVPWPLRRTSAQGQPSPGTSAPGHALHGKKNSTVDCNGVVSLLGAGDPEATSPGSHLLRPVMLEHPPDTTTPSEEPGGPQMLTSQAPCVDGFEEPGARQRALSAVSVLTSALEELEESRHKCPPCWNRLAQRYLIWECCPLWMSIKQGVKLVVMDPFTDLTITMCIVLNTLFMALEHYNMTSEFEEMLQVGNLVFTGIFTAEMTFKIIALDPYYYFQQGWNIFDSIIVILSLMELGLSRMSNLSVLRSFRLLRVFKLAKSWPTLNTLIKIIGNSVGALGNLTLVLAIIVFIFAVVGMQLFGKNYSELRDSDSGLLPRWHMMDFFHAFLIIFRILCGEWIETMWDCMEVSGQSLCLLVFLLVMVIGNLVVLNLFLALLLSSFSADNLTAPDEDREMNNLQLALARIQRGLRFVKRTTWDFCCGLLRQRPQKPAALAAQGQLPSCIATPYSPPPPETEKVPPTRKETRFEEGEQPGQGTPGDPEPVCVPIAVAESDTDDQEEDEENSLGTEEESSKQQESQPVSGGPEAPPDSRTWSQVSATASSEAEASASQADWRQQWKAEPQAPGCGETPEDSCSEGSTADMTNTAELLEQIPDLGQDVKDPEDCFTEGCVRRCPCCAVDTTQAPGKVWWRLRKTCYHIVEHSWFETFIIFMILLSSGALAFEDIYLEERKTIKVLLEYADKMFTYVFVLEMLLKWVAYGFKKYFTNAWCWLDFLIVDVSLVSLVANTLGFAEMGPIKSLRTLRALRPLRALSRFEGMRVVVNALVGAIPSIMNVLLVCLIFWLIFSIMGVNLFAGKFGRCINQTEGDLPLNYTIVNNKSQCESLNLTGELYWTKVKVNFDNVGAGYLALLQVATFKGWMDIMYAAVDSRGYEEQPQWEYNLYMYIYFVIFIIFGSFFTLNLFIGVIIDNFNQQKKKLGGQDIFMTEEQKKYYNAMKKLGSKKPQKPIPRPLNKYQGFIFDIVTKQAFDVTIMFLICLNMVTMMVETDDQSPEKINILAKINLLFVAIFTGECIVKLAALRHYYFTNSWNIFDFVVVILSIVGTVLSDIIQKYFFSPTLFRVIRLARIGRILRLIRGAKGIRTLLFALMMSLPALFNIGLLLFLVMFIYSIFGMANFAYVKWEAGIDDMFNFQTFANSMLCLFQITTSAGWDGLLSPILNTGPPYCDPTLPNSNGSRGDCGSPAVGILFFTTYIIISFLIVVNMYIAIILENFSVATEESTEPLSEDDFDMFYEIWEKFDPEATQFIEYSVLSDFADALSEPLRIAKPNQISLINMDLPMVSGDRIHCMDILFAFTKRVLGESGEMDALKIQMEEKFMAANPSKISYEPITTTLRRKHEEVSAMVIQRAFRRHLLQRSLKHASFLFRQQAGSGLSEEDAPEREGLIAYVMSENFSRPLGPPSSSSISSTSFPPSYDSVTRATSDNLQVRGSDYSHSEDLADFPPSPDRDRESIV
Procedure, shortened: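 Stable HEK293 line expressing human NaV1.5, recorded on the PatchXpress 7000A. Percent inhibition versus concentration was pooled from at least 10 cells, with two to three points per concentration. The pooled set was fitted with a four-parameter Hill equation to give a single IC50 curve.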

[3] = target: T2, Sodium channel protein type 5 subunit alpha; assay: Inhibition of human Nav1.5 expressed in HEK293 cells assessed as inward peak current by ion-works quattro patch clamp electrophysiology method
Procedure, shortened: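 Stable HEK293 line expressing human NaV1.5, recorded by population patch clamp on the IonWorks Quattro.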

[4] = target: T1, Sodium channel protein type 9 subunit alpha; assay: Inhibition of human Nav1.7 expressed in HEK293 cells assessed as inward peak current by ion-works quattro patch clamp electrophysiology method

CC[C@H](C)[C@@H]1NC(=O)[C@@H]2CSSC[C@@H]3NC(=O)[C@H](C(C)C)NC(=O)[C@H](CC(C)C)NC(=O)[C@H](CC(N)=O)NC(=O)[C@@H]4CCCN4C(=O)[C@H](CCCNC(=N)N)NC(=O)[C@H](CSSC[C@H](NC(=O)[C@@H](N)CC(=O)O)C(=O)N[C@@H](CC(C)C)C(=O)NCC(=O)N[C@@H](Cc4ccccc4)C(=O)N[C@@H](CCSC)C(=O)N[C@@H](CCCNC(=N)N)C(=O)N[C@@H](CCCCN)C(=O)N2)NC(=O)[C@H](CSSC[C@@H](C(=O)N[C@@H](CCCCN)C(=O)N[C@@H](Cc2ccc(O)cc2)C(=O)N[C@H](C(=O)N[C@@H](Cc2cccc4ccccc24)C(N)=O)C(C)C)NC(=O)[C@H](Cc2c[nH]c4ccccc24)NC(=O)[C@H](CCCCN)NC(=O)[C@H](Cc2cnc[nH]2)NC(=O)[C@H]([C@@H](C)O)NC(=O)[C@H](CCCNC(=N)N)NC(=O)[C@H](CO)NC3=O)NC(=O)[C@H](CCCCN)NC(=O)[C@H](CC(=O)O)NC(=O)[C@H](CC(N)=O)NC(=O)[C@H](CC(=O)O)NC(=O)[C@@H]2CCCN2C1=O (H-DCLGFMRKCIPDNDKCCRPNLVCSRTHKWCKYV[1Nal]-NH2; disulfide 2-17, 9-23, 16-30)
pIC50 [1]: 8.30 | pIC50 [2]: 5.74 | pIC50 [3]: < 5.30 | pIC50 [4]: 7.40
